Reference: publication PMC2773749 (Biochemistry, 2009)

Assays:
β-lactamase = β-lactamase (Enterobacter cloacae, UniProt P05364); assay: β-Lactamase promiscuous inhibitor assay; type: biochemical; details: in the absence of Triton X-100
K18PL tau [1] = target: T1, K18PL tau (Homo sapiens, UniProt P10636, P618L); assay: Primary qHTS K18PL tau assembly, fluorescence polarization; type: biochemical; details: for 1° FP Screen Log IC50: printed as Log IC50; for 1° FP Screen % Inhib: maximum % inhibition of FP
T1 sequence (P10636 561-686 P618L): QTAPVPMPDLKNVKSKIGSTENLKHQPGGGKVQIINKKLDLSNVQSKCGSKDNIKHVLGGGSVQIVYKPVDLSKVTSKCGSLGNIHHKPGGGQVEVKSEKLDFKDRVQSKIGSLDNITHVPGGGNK
Outline: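 K18PL (30 µM stock with 0.24 µM Alexa Red-labelled K18PL) received compound at six five-fold dilutions (56 µM–18 nM), then heparin, and incubated 6 h at 37°C. FP was read after ThT (ex 555, em 632 nm, P/S channels); mP = 1000*(S−G*P)/(S+G*P), G = 1. Inhibition was normalised to non-fibrillizing K18KD and DMSO wells, pattern-corrected, and curve-fitted and classified. Single determinations.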

[2] = Activity in other PubChem / NIH Chemical Genomics Center screens
K18PL tau [3] = target: T1, K18PL tau; assay: Primary qHTS K18PL tau fibrillization, ThT fluorescence readout; type: biochemical; details: for 1° ThT Screen Curve class / 1° ThT Screen Log IC50: ThT fluorescence; for 1° ThT Screen Log IC50: printed as Log IC50; for 1° ThT Screen % Inhib: maximum % inhibition of ThT fluorescence
Outline: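 Screen used K18PL tau (15 µM) with Alexa Red-labelled K18PL and 40 µM heparin stock, plus compound at six five-fold dilutions (56 µM–18 nM), run 6 h at 37°C. ThT was added (12.5 µM final, 100 mM glycine pH 8.5) for 1 h at room temperature; read ex 450/em 510 nm. Percent inhibition was computed versus median K18KD and DMSO controls, then pattern-corrected, with concentration-response curves fitted and classified. Single determinations per concentration.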

full-length tau40 = full-length tau40 (Homo sapiens, UniProt P10636); assay: Tau40 ThT fluorescence assay; type: biochemical; details: inhibition of ThT fluorescence, compound 50 µM
full-length tau40, sequence (P10636 1-441 isoform P10636-8): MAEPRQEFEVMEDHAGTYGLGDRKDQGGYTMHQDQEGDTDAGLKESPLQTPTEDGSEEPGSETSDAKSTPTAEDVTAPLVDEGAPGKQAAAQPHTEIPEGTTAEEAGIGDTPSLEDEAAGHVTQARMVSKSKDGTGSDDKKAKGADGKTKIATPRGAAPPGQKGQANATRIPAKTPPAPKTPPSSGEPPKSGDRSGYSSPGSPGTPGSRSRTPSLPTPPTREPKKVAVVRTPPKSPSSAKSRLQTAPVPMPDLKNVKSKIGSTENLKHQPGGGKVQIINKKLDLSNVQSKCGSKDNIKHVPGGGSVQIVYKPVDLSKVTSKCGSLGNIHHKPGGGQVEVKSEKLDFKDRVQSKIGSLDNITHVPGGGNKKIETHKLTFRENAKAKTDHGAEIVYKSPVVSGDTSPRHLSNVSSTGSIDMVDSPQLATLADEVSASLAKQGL

K18PL tau [4] = target: T1, K18PL tau; assay: Repeat K18PL tau ThT fluorescence assay; type: biochemical; details: repeat testing of screening hits, maximum percent inhibition
Outline: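 Retesting of K18PL heparin-induced fibrillization used duplicate samples at each concentration, with the highest tested concentration 80 µM. ThT was read at 12.5 µM final in 100 mM glycine, pH 8.5, with excitation 450 nm and emission 510 nm. IC50 and percent inhibition at the top concentration were derived.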

[5] = Alexa Red total fluorescence; details: percent inhibition of Alexa Red total fluorescence
Outline: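 Alexa Red total fluorescence was computed from the qHTS FP S and P channel readings as TF = S + 2*P. It was expressed as a percentage of the DMSO control value, with values >30% flagged as potential fluorescence interference.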

Tau40 = Tau40 (Homo sapiens, UniProt P10636); assay: SEC of Tau40 fibrillization reaction post-centrifugation supernatants; type: biochemical; details: 50 µM MLS000062428
Tau40, sequence (P10636 1-441 isoform P10636-8): as above
Outline: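 Tau40 (50 µM) was incubated with heparin (20 µM) ± test compound in 100 mM sodium acetate, pH 7.0, for 5 days at 37°C. A no-heparin control was included. Reactions were spun at 40,000 g for 30 min, and supernatants were run on Superdex 200 at 0.4 ml/minute. Void volume was set by blue dextran, with BSA and cytochrome c as markers.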

K18PL tau [6] = target: T1, K18PL tau; assay: K18PL tau centrifugation; type: biochemical; details: compound 100 µM, Table 1 hits
Outline: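 Heparin-induced K18PL fibrillization was run with test compound at a single concentration of 100 µM or with DMSO vehicle, then centrifuged to sediment fibrils. Supernatant and pellet fractions were analysed by SDS-PAGE, and the percentage of tau remaining in the soluble fraction was determined.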

[7] = target: tau-mediated MT assembly (K18 tau, bovine brain tubulin) (Homo sapiens, UniProt P10636); assay: Tau-mediated MT assembly assay; type: biochemical; details: 50 µM compound, 40 µM K18, 30 µM tubulin
tau-mediated MT assembly (K18 tau, bovine brain tubulin), sequence (P10636 561-686): as the sequence (P10636 561-686 P618L) above, with L58P counted along it

β-lactamase, sequence (P05364 21-381): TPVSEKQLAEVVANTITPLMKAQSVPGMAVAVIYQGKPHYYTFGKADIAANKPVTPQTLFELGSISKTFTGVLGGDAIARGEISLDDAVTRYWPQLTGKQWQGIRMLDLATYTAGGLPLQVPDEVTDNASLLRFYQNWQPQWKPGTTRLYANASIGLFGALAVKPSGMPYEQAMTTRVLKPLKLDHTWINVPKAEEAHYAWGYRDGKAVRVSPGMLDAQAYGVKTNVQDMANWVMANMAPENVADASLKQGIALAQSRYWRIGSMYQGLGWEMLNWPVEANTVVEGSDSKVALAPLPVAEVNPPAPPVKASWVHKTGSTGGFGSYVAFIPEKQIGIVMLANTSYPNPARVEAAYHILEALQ

1° FP Screen Log IC50 (K18PL tau [1]) | 1° ThT Screen Curve class (K18PL tau [3]) | 1° ThT Screen Log IC50 (K18PL tau [3]) | 1° ThT Screen % Inhib (K18PL tau [3]) | Repeat ThT Assay % Inhib (K18PL tau [4]) | SMILES | promiscuity in other screens [2] | also measured
– | – | – | – | – | NS(=O)(=O)c1cc(C(=O)O)c(NCc2ccco2)cc1Cl [Furosemide] | – | β-lactamase inhibition (β-lactamase): 3%
−5.3 | 2.1 | −5.0 | 80% | – | CCOC(=O)c1nn(-c2ccccc2)c(=O)c2c(N)scc12 [MLS000034832] | do not show signs of promiscuity | –
−5.1 | 1.2 | −5.4 | 65% | 84% | CCn1c(CSc2nccn2C)nc2cc(C(=O)O)ccc21 [MLS000058666] | – | 1° FP Screen Curve class (K18PL tau [1]): 1.2; 1° FP Screen % Inhib (K18PL tau [1]): 41%; Tau40 % Inhib (full-length tau40): 81%; Total Fluor % Inhib [5]: <10%
−5.0 | 2.1 | −5.0 | 94% | 97% | CCOC(=O)c1nn(-c2ccc(OC)cc2)c(=O)c2c(N)scc12 [MLS000062428] | do not show signs of promiscuity | 1° FP Screen Curve class (K18PL tau [1]): 2.2; 1° FP Screen % Inhib (K18PL tau [1]): 46%; Tau40 % Inhib (full-length tau40): 64%; oligomeric tau species in post-centrifugation supernatant (Tau40; eluted in column void volume): detectable oligomeric species; amount of monomeric tau in post-centrifugation supernatant (Tau40; relative to untreated fibrillization reaction): appreciable increase; Centrifugation % Soluble (K18PL tau [6]): 80%; Total Fluor % Inhib [5]: 49%
– | – | – | – | – | CC(=O)c1c(O)c(C)c(O)c(Cc2c(O)c3c(c(C(=O)/C=C/c4ccccc4)c2O)OC(C)(C)C=C3)c1O [Rottlerin] | – | β-lactamase inhibition (β-lactamase): 53%
– | – | – | – | – | CN(C)c1ccc2nc3ccc(=[N+](C)C)cc-3sc2c1 [methylene blue, reference compound] | active in a high percentage of PubChem screens | effect on tau-mediated tubulin polymerization [7]: significant diminution

SMILES | 1° FP Screen Log IC50 (K18PL tau [1]) | 1° ThT Screen Curve class (K18PL tau [3]) | 1° ThT Screen Log IC50 (K18PL tau [3]) | 1° ThT Screen % Inhib (K18PL tau [3]) | Repeat ThT Assay % Inhib (K18PL tau [4]) | promiscuity in other screens [2] | also measured
CN(C(=S)Nc1cccnc1)c1ccc(O)cc1 [MLS000339510] | −5.5 | – | −5.7 | – | – | – | –
CC(N)[C@H](O)c1ccc(O)c(O)c1 (stereo partly drawn) [NCGC00093795] | −5.7 | – | −5.5 | – | 103% | – | –
